# Data published in publication PMC11001196 (Microbial Biotechnology, 2024).
# Read-outs that look alike come from different tables or passages of the source.
# How the values were obtained:
# [1] = tested on: FS6; test: spectrophotometric kinetics, Lineweaver-Burk; type: biochemical, metagenome; settings: pH 5.5, 25 °C, HAM poly-buffer
# Summary of the method: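 Purified metagenome-derived acid phosphatase (imidazole-gradient eluted, dialysed into MES/HEPES/acetate buffer with 150 mM NaCl) at 0.1-1 µM in 0.1 mL HAM poly-buffer (40 mM HEPES, 40 mM acetic acid, 40 mM MES). […] at 0 to 0.22 mM; hydrolysis followed spectrophotometrically. Vmax and Km derived from Michaelis–Menten analysis and Lineweaver–Burk double-reciprocal plots.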
# [2] = target: FS6 acid phosphatase (class C acid phosphatase, histidine-tagged recombinant FS6); test: AUC
compound,measurement,setting,value
Nc1ncnc2c1ncn2[C@@H]1O[C@H](COP(=O)(O)O)[C@@H](O)[C@H]1O [adenosine 5'-monophosphate],Km,[1]; read-out: AMP-5’ / Km,180 ± 70 µM
Nc1nc2c(ncn2[C@@H]2O[C@H](COP(=O)(O)O)[C@@H](O)[C@H]2O)c(=O)[nH]1 [guanosine 5'-monophosphate],Km,[1]; read-out: GMP-5’ / Km,220 ± 20 µM
O=[N+]([O-])c1ccc(OP(=O)(O)O)cc1 [p-nitrophenyl phosphate],Km,[1]; read-out: pNPP / Km,40 ± 10 µM
O=c1ccn([C@@H]2O[C@H](COP(=O)(O)O)[C@@H](O)[C@H]2O)c(=O)[nH]1 [uridine 5'-monophosphate],Km,[1]; read-out: UMP-5’ / Km,180 ± 130 µM
"FS6 acid phosphatase (class C acid phosphatase, histidine-tagged recombinant FS6) (enzyme)",stoichiometry N,[2],10
